# Experimental data reported in ChEMBL document CHEMBL3425408, “Design, synthesis, in vitro, and in vivo anticancer and antiangiogenic activity of novel 3-arylaminobenzofuran derivatives targeting the colchicine site on tubulin” (J Med Chem, 2015).
# Active and inactive are the calls of the source. The rule behind the calls is not given here.
# Tests used:
# [1] = test system: HeLa; test: Antiproliferative activity against human HeLa cells after 72 hrs by (3-(4,5-dimethylthiazol-2-yl)-2,5-diphenyltetrazolium bromide test; format: functional, cell-based
# [2] = test system: A549; test: Antiproliferative activity against human A549 cells after 72 hrs by (3-(4,5-dimethylthiazol-2-yl)-2,5-diphenyltetrazolium bromide test; format: functional, cell-based; settings: A549, 72 h
# [3] = test system: HT-29; test: Antiproliferative activity against human HT-29 cells after 72 hrs by (3-(4,5-dimethylthiazol-2-yl)-2,5-diphenyltetrazolium bromide test; format: functional, cell-based; settings: HT-29, 72 h
# [4] = test system: Jurkat; test: Antiproliferative activity against human Jurkat cells after 72 hrs by (3-(4,5-dimethylthiazol-2-yl)-2,5-diphenyltetrazolium bromide test; format: functional, cell-based
# Summary of the method: (§1)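 Jurkat, RS4;11 and HL-60 cells grown in RPMI-1640; MCF-7, A549, HeLa and HT-29 cells grown in DMEM; both media with 10% FBS and penicillin/streptomycin. 8 × 10^3 cells per well were preincubated 18 h at 37 °C, 5% CO2, then exposed 72 h to a concentration range (DMSO ≤0.25%). Read-out was MTT; IC50 was taken against cells given the maximum DMSO. Mean ± SE of at least three experiments.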
# [5] = Antiproliferative activity against human RS4:11 cells after 72 hrs by (3-(4,5-dimethylthiazol-2-yl)-2,5-diphenyltetrazolium bromide test; format: functional, cell-based; settings: RS4-11, 72 h; summary of the method: as §1
# [6] = test system: MCF7; test: Antiproliferative activity against human MCF7 cells after 72 hrs by (3-(4,5-dimethylthiazol-2-yl)-2,5-diphenyltetrazolium bromide test; format: functional, cell-based; settings: MCF7, 72 h
# [7] = Antiproliferative activity against human HL60 cells after 72 hrs by (3-(4,5-dimethylthiazol-2-yl)-2,5-diphenyltetrazolium bromide test; format: functional, cell-based; settings: HL-60, 72 h; summary of the method: as §1
# [8] = test system: HUVEC; test: Cytotoxicity against human HUVEC cells after 72 hrs by MTT assay; format: cell-based
# Summary of the method: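 HUVECs were isolated from umbilical cord veins, kept in M200 with low-serum growth supplement and used at passages 1–6. […] Mean ± SEM of three separate experiments.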
# [9] = test system: MDA-MB-231; test: Cytotoxicity against human MDA-MB-231 cells after 72 hrs by MTT assay; format: functional, cell-based; settings: MDA-MB-231, 72 h
# [10] = target: Tubulin (Bos taurus, UniProt Q6B856+Q862L2+Q862F3); test: Inhibition of bovine brain tubulin assembly after 20 mins incubation by spectrophotometric analysis
# Summary of the method: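 Bovine brain tubulin (10 μM) was preincubated with varying compound concentrations in glutamate buffer at 30 °C, then chilled to 0 °C. GTP was added to 0.4 mM final and the mixture warmed to 30 °C in cuvettes.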
# [11] = test system: Mus musculus; test: In vivo antitumor activity against mouse BNL 1ME A.7R.1 cells allografted in Balb/c mouse assessed as reduction in tumor growth at 5 mg/kg, ip up to 8 days relative to vehicle treated control; format: functional, organism-based; parameters: dose 5 mg/kg
# Summary of the method: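 Male Balb/c mice, 8 weeks old, received 10^7 BNL 1ME A.7R.1 cells in 200 μL PBS subcutaneously in the dorsal region. Mice were randomised into groups of 5 and dosed ip daily from day 2. Vehicle was 0.9% NaCl with 5% PEG 400 and 0.5% Tween 80, at 7 μL/g. Tumours were measured daily by caliper for 7 days; V = AB²/2.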
SMILES,IC50 [1],IC50 [2],IC50 [3],IC50 [4],IC50 [5],IC50 [6],IC50 [7],IC50 [8],IC50 [9],IC50 [10],inhibition [11]
CCOc1cccc2c(Nc3cc(OC)c(OC)c(OC)c3)c(C(=O)OC)oc12,2530 nM,8900 nM,3200 nM,3700 nM,400 nM,> 10000 nM,4200 nM,,,,
COC(=O)c1oc2ccccc2c1Nc1cc(OC)c(OC)c(OC)c1,260 nM,5280 nM,930 nM,4100 nM,430 nM,7800 nM,4400 nM,,,,
CCOC(=O)c1oc2ccc(OC)cc2c1Nc1cc(OC)c(OC)c(OC)c1,1260 nM,8900 nM,1400 nM,2300 nM,190 nM,2900 nM,3400 nM,,,,
COc1ccc(/C=C\c2cc(OC)c(OC)c(OC)c2)cc1O [COMBRETASTATIN A4],,,,,0.8 nM,,1 nM,,,,
COC(=O)c1oc2c(O)c(OC)ccc2c1C(=O)c1cc(OC)c(OC)c(OC)c1,,,,,,,,1 nM,1 nM,,
CCOC(=O)c1oc2c(OCC)cccc2c1Nc1cc(OC)c(OC)c(OC)c1,3280 nM,7250 nM,5300 nM,9100 nM,3000 nM,> 10000 nM,5500 nM,,,,
COC(=O)c1oc2ccc(OC)cc2c1Nc1cc(OC)c(OC)c(OC)c1,250 nM,1570 nM,240 nM,210 nM,39 nM,7900 nM,470 nM,,,7500 nM,
CCOC(=O)c1oc2ccccc2c1Nc1cc(OC)c(OC)c(OC)c1,1330 nM,5470 nM,1600 nM,180 nM,300 nM,6600 nM,2500 nM,,,,
COC(=O)c1oc2cccc(OC)c2c1Nc1cc(OC)c(OC)c(OC)c1,> 10000 nM,> 10000 nM,> 10000 nM,> 10000 nM,> 10000 nM,> 10000 nM,> 10000 nM,,,,
CCOC(=O)c1oc2c(OC)cccc2c1Nc1cc(OC)c(OC)c(OC)c1,270 nM,1100 nM,110 nM,290 nM,230 nM,2100 nM,590 nM,,,6400 nM,
COC(=O)c1oc2c(OC)cccc2c1Nc1cc(OC)c(OC)c(OC)c1,130 nM,1270 nM,290 nM,30 nM,1 nM,520 nM,320 nM,,,7600 nM,
COc1ccc(/C=C\c2cc(OC)c(OC)c(OC)c2)cc1OP(=O)(O)O,,,,,,,,,,,Active
CCOC(=O)c1oc2cccc(OC)c2c1Nc1cc(OC)c(OC)c(OC)c1,> 10000 nM,> 10000 nM,> 10000 nM,> 10000 nM,> 10000 nM,> 10000 nM,> 10000 nM,,,,
